Active and inactive are the calls of the source.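 The calls were made as follows: active = mean IC50 of 20 µM or lower in the 24 hour cytotoxicity test; inactive = the rest.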
These molecules were tested on CHO-XBP1 cytotoxicity, ATPlite luminescence, 24 h (assay: cytotoxicity in CHO-XBP1 reporter cells, SAR follow-up, cytotoxicity control for UPR apoptotic arm activator project, cell-based, 24 h exposure, ATPlite luminescence (AID 588558)).
Procedure, shortened: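 Material: CHO-XBP1 cells | Quantity: 1000 cells/well | Medium: F12 with 10% FBS | Incubation: 24 h compound exposure at 37 °C | Measured by: ATPLite 1-Step luminescence | Controls: Tunicamycin positive control, final concentration 10 µg/mL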

Structure (SMILES) | IC50
O=C(Nc1nc2ccc(Cl)cc2s1)c1ccccn1 | 1.36 µM
O=C(Nc1ccc(S(=O)(=O)N2CCC(F)CC2)cc1)c1ccc([N+](=O)[O-])o1 | 24.7 µM (inactive)
O=C(Nc1ccc(S(=O)(=O)N2CCC(Cl)CC2)cc1)c1ccc([N+](=O)[O-])o1 | > 80 µM (inactive)
O=C(Nc1nc2c(F)c(F)ccc2s1)c1ccccn1 | 1.35 µM
O=C(Nc1nc2ccc(F)cc2s1)c1ccccn1 | 1.99 µM
O=C(Nc1ccc(S(=O)(=O)C2CCCCC2)cc1)c1ccc([N+](=O)[O-])o1 | 22.1 µM (inactive)
O=C(Nc1nc2cc(F)c(F)cc2s1)c1ccccn1 | 1.81 µM
O=C(Nc1ccc(S(=O)(=O)N2CCNCC2)cc1)c1ccc([N+](=O)[O-])o1 | > 80 µM (inactive)
O=C(Nc1nc2c(F)cc(F)cc2s1)c1ccccn1 | 1.59 µM
O=C(Nc1nc2ccc(F)c(F)c2s1)c1ccccn1 | 1.19 µM
O=C(Nc1ccc(S(=O)(=O)c2ccccc2)cc1)c1ccc([N+](=O)[O-])o1 | 18.5 µM
O=C(Nc1nc2cc(F)ccc2s1)c1ccccn1 | 1.26 µM
CC1(C)CCN(S(=O)(=O)c2ccc(NC(=O)c3ccc([N+](=O)[O-])o3)cc2)CC1 | 18 µM
O=C(Nc1nc2cc(F)cc(F)c2s1)c1ccccn1 | 1.05 µM
O=C(Nc1nc2cccc(F)c2s1)c1ccccn1 | 1.76 µM
O=C(Nc1ccc(S(=O)(=O)N2CCOCC2)cc1)c1ccc([N+](=O)[O-])o1 | 32.3 µM (inactive)
O=C(Nc1nc2ccc(C(F)(F)F)cc2s1)c1ccccn1 | 0.97 µM
CC(C)(C)C1CCN(S(=O)(=O)c2ccc(NC(=O)c3ccc([N+](=O)[O-])o3)cc2)CC1 | 2.68 µM
CC1CCN(S(=O)(=O)c2ccc(NC(=O)c3ccc([N+](=O)[O-])o3)cc2)CC1 | 32.2 µM (inactive)
O=C(Nc1ccc(S(=O)(=O)N2CCCC2)cc1)c1ccc([N+](=O)[O-])o1 | 19.2 µM
O=C(Nc1ccc(S(=O)(=O)N2CCC(O)CC2)cc1)c1ccc([N+](=O)[O-])o1 | 27.9 µM (inactive)
Cc1cc(C)c2nc(NC(=O)c3ccccn3)sc2c1 | 3.75 µM
O=C(Nc1ccc(S(=O)(=O)N2CCOCC2)cc1)c1ccc([N+](=O)[O-])s1 | > 80 µM (inactive)
O=C(Nc1nc2c(Cl)cc(Cl)cc2s1)c1ccccn1 | 8.77 µM
O=C(Nc1ccc(S(=O)(=O)N2CCCCC2)cc1)c1ccc([N+](=O)[O-])o1 | > 80 µM (inactive)
O=C(Nc1ccc(S(=O)(=O)C2CCOCC2)cc1)c1ccc([N+](=O)[O-])o1 | 37.6 µM (inactive)
O=C(Nc1nc2c(F)cccc2s1)c1ccccn1 | 1.42 µM
O=C(Nc1ccc(S(=O)(=O)N2CCC3(CCCCC3)CC2)cc1)c1ccc([N+](=O)[O-])o1 | 9.05 µM
CC1CN(S(=O)(=O)c2ccc(NC(=O)c3ccc([N+](=O)[O-])o3)cc2)CC(C)O1 (stereo not given) | 34.9 µM (inactive)
O=C(Nc1nc2c(F)ccc(F)c2s1)c1ccccn1 | 1.06 µM

From PubChem BioAssay AID588558 (Sanford-Burnham Center for Chemical Genomics, 2011)
